Source: ChEMBL document CHEMBL4177548, “Neuroprotective Lignans from the Fruits of Schisandra bicolor var. tuberculata” (2017)
The source made the active and inactive calls. No cut-off for these calls is given here.

Assays:
[1] = test system: SH-SY5Y; test: Neuroprotective activity against Abeta (25 to 35)-induced cytotoxicity in human SH-SY5Y cells at 0.0032 uM pre-incubated for 2 hrs before Abeta (25 to 35) addition for 14 hrs by MTT assay (reference value: 60.2 to 73.5%); format: functional
[2] = test system: SH-SY5Y; test: Neuroprotective activity against Abeta (25 to 35)-induced cytotoxicity in human SH-SY5Y cells at 0.08 uM pre-incubated for 2 hrs before Abeta (25 to 35) addition for 14 hrs by MTT assay (reference value: 60.2 to 73.5%); format: functional
[3] = test system: SH-SY5Y; test: Neuroprotective activity against Abeta (25 to 35)-induced cytotoxicity in human SH-SY5Y cells at 2 uM pre-incubated for 2 hrs before Abeta (25 to 35) addition for 14 hrs by MTT assay (reference value: 60.2 to 73.5%); format: functional
[4] = test system: SH-SY5Y; test: Neuroprotective activity against Abeta (25 to 35)-induced cytotoxicity in human SH-SY5Y cells at 0.0032 to 2 uM pre-incubated for 2 hrs before Abeta (25 to 35) addition for 14 hrs by MTT assay relative to untreated control; format: functional
[5] = test system: SH-SY5Y; test: Neuroprotective activity against CoCl2-induced cytotoxicity in human SH-SY5Y cells at 0.0032 to 2 uM pre-incubated for 2 hrs before CoCl2 addition for 14 hrs by MTT assay relative to untreated control; format: functional
Outline: (§1)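 SH-SY5Y cells were kept in DMEM with 10% FBS plus penicillin/streptomycin and plated at 15 000 cells/well for 24 h. They were pretreated 2 h with compound (0.0032, 0.08, 2 μM), then challenged with 300 μM CoCl2 (chosen to give 50–70% viability). After 14 h, MTT was added, DMSO-solubilised and read at 570 nm. Values are normalized to control (100%), means ± SEM of three replicates.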

[6] = test system: SH-SY5Y; test: Neuroprotective activity against CoCl2-induced cytotoxicity in human SH-SY5Y cells at 0.0032 uM pre-incubated for 2 hrs before CoCl2 addition for 14 hrs by MTT assay relative to untreated control; format: functional, cell-based; outline: as §1
[7] = test system: SH-SY5Y; test: Neuroprotective activity against H2O2-induced cytotoxicity in human SH-SY5Y cells at 0.0032 uM pre-incubated for 2 hrs before H2O2 addition for 14 hrs by MTT assay relative to untreated control; format: functional, cell-based
Outline: (§2)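 Hydrogen peroxide injury: SH-SY5Y cells (DMEM, 10% FBS, penicillin/streptomycin) were seeded at 15 000 cells/well and left 24 h. They received test compounds at 0.0032, 0.08 or 2 μM for 2 h before 350 μM H2O2. MTT read-out followed at 14 h: DMSO dissolution, OD 570 nm. Viability is expressed as % of control, triplicate, means ± SEM, one-way ANOVA with Newman-Keuls.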

[8] = test system: SH-SY5Y; test: Neuroprotective activity against H2O2-induced cytotoxicity in human SH-SY5Y cells at 0.0032 to 2 uM pre-incubated for 2 hrs before H2O2 addition for 14 hrs by MTT assay relative to untreated control; format: functional; outline: as §2
[9] = test system: SH-SY5Y; test: Neuroprotective activity against Abeta (25 to 35)-induced cytotoxicity in human SH-SY5Y cells at 50 uM pre-incubated for 2 hrs before Abeta (25 to 35) addition for 14 hrs by MTT assay (reference value: 60.2%); format: functional, cell-based

Row | Compound | Activity [1] [%] | Activity [2] [%] | Activity [3] [%] | Activity [4] [%] | Activity [5] [%] | Activity [6] | Activity [7] | Activity [8] [%] | Activity [9] [%]
1 | COc1cc(C[C@@H](COC(C)=O)[C@@H](C)Cc2ccc3c(c2)OCO3)ccc1O | 68.3 | 80.8 | 69 |  |  |  |  |  | 
2 | COc1ccc([C@H]2O[C@H](c3ccc(OC)c(OC)c3)[C@@H](C)[C@H]2C)cc1OC [GANSCHISANDRINE] | 75.1 | 85.3 | 79.8 | >15 | >15 |  |  |  | 
3 | COc1ccc(C(=O)O[C@H](c2ccc(OC)c(OC)c2)[C@@H](C)C(C)=O)cc1OC | 78.4 | 85.1 | 80.4 | >15 |  | Active |  |  | 
4 | COc1cc(C[C@H](C)[C@H](CO)Cc2ccc3c(c2)OCO3)ccc1O | 75.8 | 88.2 | 82.4 | >15 |  | Active |  |  | 
5 | COc1cc(C[C@@H](C)[C@H](C)[C@@H](O)c2ccc3c(c2)OCO3)ccc1O | 81.6 | 83.3 | 76.6 | >15 | >15 | Active | Active | >15 | 
6 | COc1cc(C[C@H](C)[C@H](COC(C)=O)Cc2ccc3c(c2)OCO3)ccc1O | 73.1 | 80.2 | 87 | >15 |  |  |  | >15 | 
7 | COc1ccc([C@@H]2O[C@@H](c3ccc(O)c(OC)c3)[C@@H](C)[C@H]2C)cc1O | 64.5 | 77.1 | 71 | >15 |  |  |  |  | 
8 | COc1cc(C[C@H](CO)[C@H](C)Cc2ccc(O)c(OC)c2)ccc1O | 77.4 | 74.3 | 69.2 |  |  |  |  | >15 | 
9 | COc1cc(C[C@H](CO)[C@H](C)Cc2ccc3c(c2)OCO3)ccc1O | 70.8 | 83.6 | 84.2 |  |  |  |  |  | 
10 | COc1cc(C[C@@H](C)[C@H](C)Cc2ccc3c(c2)OCO3)ccc1O | 73.5 | 77.1 | 72 |  |  | Active |  | >15 | 
11 | COc1cc([C@H]2c3cc4c(cc3C[C@@H](C)[C@@H]2C)OCO4)ccc1O | 84.5 | 71.9 | 75.7 | >15 |  | Active |  |  | 
12 | C=C(Cc1ccc2c(c1)OCO2)[C@H](C)Cc1ccc(O)c(OC)c1 | 84.7 | 78.5 | 78.1 | >15 |  |  | Active |  | 
13 | COc1cc(C[C@@H](C)[C@H](C)Cc2ccc(O)c(OC)c2)ccc1O [(-)-DIHYDROGUAIARETICACID] | 79.2 | 85.1 | 80.8 |  | >15 | Active | Active |  | 
14 | COc1cc([C@H]2O[C@@H](c3ccc(OC)c(OC)c3)[C@H](C)[C@H]2C)ccc1O | 81.7 | 75.3 | 75.3 |  |  | Active |  |  | 
15 | VITAMIN E |  |  |  |  |  |  |  |  | 72.5
16 | COc1ccc([C@H]2O[C@@H](c3ccc(OC)c(OC)c3)[C@H](C)[C@@H]2C)cc1OC [GALGRAVIN] | 76.9 | 92.9 | 86.7 | >15 |  |  |  | >15 | 
17 | C[C@@H]1[C@@H](CO)[C@H](c2ccc3c(c2)OCO3)O[C@H]1c1ccc2c(c1)OCO2 | 71.3 | 94.3 | 87.3 | >15 |  | Active |  |  | 
18 | COc1cc([C@H]2O[C@@H](c3ccc4c(c3)OCO4)[C@H](C)[C@H]2COC(C)=O)ccc1O | 68.6 | 88.6 | 79.3 | >15 |  | Active | Active | >15 | 
19 | COc1cc(C[C@@H](COC(C)=O)[C@@H](C)Cc2ccc(O)c(OC)c2)ccc1O | 74.1 | 81 | 83.2 | >15 |  |  |  | >15 | 
